PolyA inh = inhibitors of polyadenylation in S. cerevisiae; S. cerevisiae SKY197-pL101 polyadenylation reporter, beta-gal luminescence; efflux-impaired pdr1/pdr3 knockout yeast; score 100 = 6 SD above DMSO; activity score, % at 12 µM; 0.02% of 300,000 active;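 active means lowest replicate activity score at least 50, where 100 means six control SD above control mean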;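 further: yeast exposed to compound for 9 h at 30 °C; higher score means more reporter readthrough which indicates perturbed polyadenylation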
STAT3 act-1 = STAT3 signaling activation; U3A cells, IL-6 STAT3-luciferase reporter, luminescence; 100% = signal with IL-6 EC80 alone; activation (% of control), % at 5.6 µM; 0.91% of 190,000 active; AID 871;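 active means activation above the screen-wide mean of compound activation plus 3 SD, cut at about 130% in these data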
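System – human U3A cells carrying STAT3-luciferase construct · Probe or stimulus – Interleukin-6, 33 ng/mL · Schedule – compound 1 h, then IL-6 6 h at 37 °C · Signal – luminescence from STAT3-driven luciferase reporter · Evaluation – percent of IL-6-only median luminescence · Benchmarks – IL-6-only high control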
AHR activator = activates the human aryl hydrocarbon receptor; 2.5% of 320,000 active; AHR-responsive luciferase reporter cells, luminescence; P35869; activation, % at 5 µM; in the data active means activation above about 47%
PERK inhibitor = blocks human PERK kinase; Q9NZJ5; CHO PERK-DD fusion, SEAP luminescence translation reporter; AID 1416; inhibition, % at 5.6 µM; 0.17% of 220,000 active;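 active means inhibition above the mean inhibition of all tested compounds plus 3 SD, set separately per screening campaign, cut at about 2.9% in these data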;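 further: PERK kinase domain activated by AP20187 dimerizer at 100 nM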
Target sequence (Q9NZJ5 whole entry, looked up, the tested form may be a part): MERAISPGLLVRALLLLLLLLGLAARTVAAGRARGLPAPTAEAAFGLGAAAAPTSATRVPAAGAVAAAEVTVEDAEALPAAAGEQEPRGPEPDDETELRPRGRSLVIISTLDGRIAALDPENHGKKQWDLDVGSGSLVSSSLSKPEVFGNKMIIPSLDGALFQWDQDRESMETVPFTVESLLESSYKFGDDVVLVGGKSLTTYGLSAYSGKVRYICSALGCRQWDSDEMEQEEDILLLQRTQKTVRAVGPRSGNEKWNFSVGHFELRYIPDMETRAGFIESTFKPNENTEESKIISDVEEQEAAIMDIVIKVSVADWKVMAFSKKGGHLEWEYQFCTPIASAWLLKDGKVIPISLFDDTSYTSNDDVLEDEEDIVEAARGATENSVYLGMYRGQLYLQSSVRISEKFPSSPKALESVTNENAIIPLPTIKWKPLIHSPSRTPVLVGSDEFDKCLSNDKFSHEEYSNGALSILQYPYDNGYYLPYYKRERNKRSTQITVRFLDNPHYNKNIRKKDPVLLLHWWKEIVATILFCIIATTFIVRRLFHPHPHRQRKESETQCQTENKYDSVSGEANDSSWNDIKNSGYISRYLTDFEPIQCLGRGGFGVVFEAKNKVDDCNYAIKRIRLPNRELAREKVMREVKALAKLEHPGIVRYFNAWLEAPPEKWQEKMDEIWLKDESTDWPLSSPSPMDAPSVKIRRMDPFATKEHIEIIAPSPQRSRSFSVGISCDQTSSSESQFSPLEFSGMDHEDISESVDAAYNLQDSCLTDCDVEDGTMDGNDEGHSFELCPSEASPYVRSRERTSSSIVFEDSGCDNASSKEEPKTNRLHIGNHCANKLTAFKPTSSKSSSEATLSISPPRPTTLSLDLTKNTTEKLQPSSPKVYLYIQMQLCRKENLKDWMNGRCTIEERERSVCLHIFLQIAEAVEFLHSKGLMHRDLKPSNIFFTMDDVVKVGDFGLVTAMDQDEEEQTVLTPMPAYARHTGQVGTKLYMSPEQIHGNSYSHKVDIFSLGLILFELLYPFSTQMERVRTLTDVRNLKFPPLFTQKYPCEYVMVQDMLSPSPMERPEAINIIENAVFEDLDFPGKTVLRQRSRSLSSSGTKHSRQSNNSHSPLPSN
Hsp70 act = switches on Hsp70 transcription; 0.04% of 200,000 active; activation, % at 10 µM; AID 1203; HeLa Hsp70 promoter luciferase reporter, luminescence; scaled: vehicle 0, proteasome-inhibitor control 100%;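 active means activation above the mean across all tested compounds plus 3 SD, cutoff set per campaign, cut at about 5.5% in these data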
HSF1 inh = HSF1 inhibition. NIH3T3-HGL HSE-luciferase, MG132-induced, luminescence 8 h; active compounds read low. activity change, negative = inhibition, % at 7.5 µM (by protocol). 0.77% of 300,000 active. AID 2098;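 active means more than half of replicate wells show activity change below -50%, luminescence cut by over half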;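 further: luciferase reports HSF-1 transcriptional activity via heat shock element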
STAT3 act-2 = confirmation of STAT3 signaling activators. shares compounds with STAT3 act-1. U3A STAT3-luciferase reporter, IL-6 potentiation, luminescence; U3A cells lack STAT1; 100 means same as IL-6 alone. potentiation (% of control), % at 5.7 µM. 64% of 1,200 active. AID 1267;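 active means percent activation of the STAT3 luciferase reporter above a set limit taken from the earlier primary screen, cut at about 130% in these data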
NFkB act 2 = counter-screen for STAT3 activators: NF-kappaB activation. activation (% of control), % at 5.7 µM. shares compounds with STAT3 act-1. human cells, NF-kappaB reporter activation. 11% of 1,200 active; in the data active means activation above about 120%;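 further: reporter induced by TNF-alpha stimulation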
STAT1 act = activates STAT1, counter-screen to STAT3 activators; shares compounds with STAT3 act-1; NIH 3T3 STAT1-luciferase reporter, IFN-gamma, luminescence; activation (% of control), % at 5.7 µM; 13% of 1,200 active; AID 1318;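 active means activation above the solvent-only control well mean plus 3 SD, set per screening run, cut at about 120% in these data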
Each line names hits and unclear results; the compound was inactive in the other large screens (follow-up assays come after a bar, where shown). The list is not random: actives were taken first. Their share in the collection is about 3.6%.

COc1ccc(C(=O)NN(C)c2nc(C(F)(F)F)nc3ccccc23)cc1	STAT3 act-1 156 | STAT3 act-2 inactive | NFkB act 2 165 | STAT1 act inactive
CCN(CC)C(=O)N1CCc2ccccc21	STAT3 act-1 146 | STAT3 act-2 151 | NFkB act 2 inactive | STAT1 act inactive
Cc1ccc(CN(C)C(=O)CN2C(=O)NC(c3ccccc3)(c3ccccc3)C2=O)c(C)c1	none (no result: PolyA inh, STAT3 act-1, PERK inhibitor, Hsp70 act, HSF1 inh)
O=C1c2ccccc2C(=O)N1n1cccc1	none
Cc1ccc(CN2C(=O)N/C(=C/c3ccc4c(c3)n(C)c(=O)n4C)C2=O)cc1	none
O=C(OCc1nc2ccccc2s1)C1CCN(S(=O)(=O)c2cccs2)CC1	STAT3 act-1 144 | STAT3 act-2 140 | NFkB act 2 123 | STAT1 act 131
Clc1ccsc1-c1ccnc(-n2cccc2)n1	STAT3 act-1 140, AHR activator 57 | STAT3 act-2 160 | NFkB act 2 inactive | STAT1 act inactive
CC1=NOC(=O)/C1=C\c1ccc(-c2ccc(Br)cc2)o1	STAT3 act-1 136 (no result: AHR activator) | STAT3 act-2 inactive | NFkB act 2 inactive | STAT1 act inactive
CC1(C)CC(NC(=O)c2c(N)no[n+]2[O-])CC(C)(C)N1	none
CCn1nnc2cc(C(=O)N3CCC(C(=O)OC)CC3)ccc21	none (no result: PolyA inh, STAT3 act-1, PERK inhibitor, Hsp70 act, HSF1 inh)
CCOc1ccccc1-c1n[nH]c(=S)o1	STAT3 act-1 173.4 | STAT3 act-2 156.0 | NFkB act 2 inactive | STAT1 act inactive
O=C(Cc1ccccc1)Nn1c(O)c(/C=C2\C=Nc3ccccc32)sc1=S	STAT3 act-1 169.8, AHR activator 76.2 | STAT3 act-2 inactive | NFkB act 2 inactive | STAT1 act inactive
CC(=O)c1cc(C(=O)N2CCc3c([nH]c4ccccc34)C2CC(C)C)[nH]n1 (stereo unspecified)	STAT3 act-1 145 | STAT3 act-2 143 | NFkB act 2 inactive | STAT1 act inactive
CC(=O)Nc1ccc(S(=O)(=O)Nc2nc3ccccc3nc2Nc2ccc3ccccc3c2)cc1	STAT3 act-1 152 | STAT3 act-2 152 | NFkB act 2 inactive | STAT1 act inactive
O=C(Nc1cccc(Cl)c1)c1nc[nH]c1C(=O)NCCCCNC(=O)c1[nH]cnc1C(=O)Nc1cccc(Cl)c1	none (no result: PolyA inh, STAT3 act-1, PERK inhibitor, Hsp70 act, HSF1 inh)
Cc1cccc(-n2c(O)c(C=Nc3cccc(O)c3)c3ccccc3c2=O)n1	none (no result: STAT3 act-1, Hsp70 act)
Cn1c(C(C#N)C(=O)c2ccco2)nc2ccccc21 (stereo unspecified)	STAT3 act-1 136, AHR activator 77 | STAT3 act-2 136 | NFkB act 2 inactive | STAT1 act 124
Fc1ccc(-c2nn3c(C4COc5ccccc5O4)nnc3s2)cc1 (stereo unspecified)	none
O=C(COC(=O)c1ccc(Cl)cc1Cl)Nc1cccc(S(=O)(=O)NC2=NCCC2)c1	none (no result: PolyA inh, STAT3 act-1, PERK inhibitor, Hsp70 act, HSF1 inh)
Cc1c(/C=N\NC(=O)C2COc3ccccc3O2)c2ccccc2n1C (stereo unspecified)	STAT3 act-1 139, AHR activator 51 | STAT3 act-2 inactive | NFkB act 2 inactive | STAT1 act inactive
CC(=O)n1cc(/C=N/NC(=O)c2ccc([N+](=O)[O-])cc2)c2ccccc21	none (no result: STAT3 act-1, PERK inhibitor, Hsp70 act)
COc1cccc(Sc2nc(-c3ccccc3)ncc2S(C)(=O)=O)c1	none (no result: STAT3 act-1, PERK inhibitor, Hsp70 act)
COc1ccc(C2N(c3ccc4c(c3)OCCO4)C(=O)C2(F)F)cc1OC (stereo unspecified)	none (no result: STAT3 act-1, Hsp70 act)
CCOc1ccc(NC(=O)CN2CCc3cc4c(cc3C2)OCCCO4)cc1OCC	none (no result: STAT3 act-1, PERK inhibitor, Hsp70 act)
CCOCC(=O)N1CCc2ccccc21	STAT3 act-1 151 | STAT3 act-2 139 | NFkB act 2 inactive | STAT1 act inactive
O=c1oc2c(O)cccc2cc1-c1nc2ccccc2[nH]1	none (no result: STAT3 act-1, AHR activator, PERK inhibitor, Hsp70 act)
